Source: ChEMBL document CHEMBL3769372, “Specific Inhibitors of HIV Capsid Assembly Binding to the C-Terminal Domain of the Capsid Protein: Evaluation of 2-Arylquinazolines as Potential Antiviral Compounds” (J Med Chem, 2016)
Residues, ends and D or L forms follow the SMILES beside them.

How the values were obtained:
[1] = Cytotoxicity against human TZM-bl cells assessed as cell viability at 10 uM after 48 hrs by MTS assay relative to control; format: cell-based; settings: read-out: Activity
In short: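 TZM-bl cells (DMEM, 10% FBS, 10 mM HEPES) incubated with compound at 37 °C, 5% CO2 for 48 h in parallel with the infectivity assay; viability by MTS read-out. Tested in triplicate at 10 µM final, with titration 0.625–20 µM; values normalized to DMSO-only treated cells.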

[2] = target: T1, Structural capsid protein (Human immunodeficiency virus 1, UniProt Q76129); assay: Binding affinity to recombinant N-terminal GST-tagged HIV1 NL4-3 capsid C-terminal domain (146 to 231 residues) incubated for 2 hrs by alphascreen assay
T1 sequence (Q76129 whole entry, the tested form may be a part): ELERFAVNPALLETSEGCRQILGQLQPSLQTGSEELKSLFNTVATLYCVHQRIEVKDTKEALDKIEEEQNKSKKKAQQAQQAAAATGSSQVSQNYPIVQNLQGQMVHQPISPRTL
In short: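 AlphaScreen competition: GST-fused CA (60 nM) on glutathione acceptor beads and biotinylated peptide (30 nM) on streptavidin donor beads, beads 10 µg/ml. Buffer was PBS, 0.05% Tween 20, 2 mM DTT. Compounds were titrated 0.2–200 µM and incubated 2 h at RT, with emission read at 520–620 nm. Inhibition was normalized to DMSO-only (max) and buffer (min) controls.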

[3] = system: Human immunodeficiency virus 1; assay: Antiviral activity against HIV1 NL4-3 infected in human TZM-bl cells assessed as inhibition of viral replication administered 6 hrs postinfection measured 48 hrs by luciferase reporter gene assay; format: functional, organism-based; settings: Human immunodeficiency virus 1, NL4-3, TZM-bl
In short: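 TZM-bl cells infected with NL4-3 stock (from MT-4 co-culture) at MOI 1; at 6 h p.i. medium replaced with DMEM containing compound, refreshed at 30 h p.i.; supernatants collected at 52 h p.i. and titrated on fresh TZM-bl cells; infection read by luciferase at 48 h p.i.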

[4] = system: Human immunodeficiency virus 1; assay: Selectivity ratio of Kd for recombinant HIV1 NL4-3 capsid N183A mutant to Kd for full length HIV1 capsid (1 to 231 residues)
In short: (§1)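 Ratio of ITC-derived KD for each mutant CA to KD for wild-type CA. Titrations were at 25 °C in 30 mM MES pH 6.0, 10% glycerol, 2 mM 2-mercaptoethanol, 2% DMSO. Peptide ligand (320–350 µM) was injected into 23–33 µM protein, with a buffer-only control.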

[5] = Binding affinity to recombinant HIV1 NL4-3 capsid N183A mutant by isothermal titration calorimetry; design: species or system Human immunodeficiency virus 1
In short: (§2)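 Point mutants made by PCR, expressed solubly in E. coli BL21(DE3)RIL, enriched by ammonium sulphate fractionation (20–50%), then MonoS cation exchange (pH 5.5) and Superdex75 gel filtration. Binding by ITC at 25 °C in 30 mM MES pH 6.0, 10% glycerol, 2 mM 2-mercaptoethanol, 2% DMSO. 320–350 µM peptide ligand was injected in 2 µl steps into 23–33 µM protein, with a buffer-only control.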

[6] = system: Human immunodeficiency virus 1; assay: Selectivity ratio of Kd for recombinant HIV1 NL4-3 capsid L211S mutant to Kd for full length HIV1 capsid (1 to 231 residues); in short: as §1
[7] = target: T1, Structural capsid protein; assay: Binding affinity to full length HIV1 NL4-3 capsid (1 to 231 residues) by isothermal titration calorimetry
In short: (§3)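 ITC at 25 °C (Auto-iTC200) in 30 mM MES pH 6.0, 10% glycerol, 2 mM 2-mercaptoethanol, 2% DMSO. Protein and peptide concentrations were set by HPLC amino acid analysis. 320–350 µM peptide ligand was injected in 2 µl steps into 23–33 µM protein until saturated. A buffer-only injection control was run, and titrations were repeated in two buffers of differing ionization enthalpy.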

[8] = target: T1, Structural capsid protein; assay: Binding affinity to full length HIV1 NL4-3 dimeric capsid (1 to 231 residues) by isothermal titration calorimetry
In short: (§4)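 VP-ITC at 25 °C in 30 mM MES pH 6.0 with 10% glycerol, 2 mM 2-mercaptoethanol and 2% DMSO; protein concentrations by HPLC amino acid analysis. Ligand concentration was estimated by UV spectra after centrifugation to remove precipitate. 9 µl aliquots of 31 µM ligand went into 3.9 µM CA dimer or 3.1 µM CA CTD dimer to saturation. Ligand-into-buffer heat was subtracted.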

[9] = target: T1, Structural capsid protein; assay: Binding affinity to HIV1 NL4-3 dimeric capsid C-terminal domain (146 to 231 residues) by isothermal titration calorimetry; in short: as §4
[10] = Binding affinity to recombinant HIV1 NL4-3 capsid L211S mutant by isothermal titration calorimetry; design: species or system Human immunodeficiency virus 1; in short: as §2
[11] = Binding affinity to recombinant HIV1 NL4-3 capsid L211A mutant by isothermal titration calorimetry; design: species or system Human immunodeficiency virus 1; in short: as §2
[12] = Binding affinity to recombinant HIV1 NL4-3 capsid E187A mutant by isothermal titration calorimetry; design: species or system Human immunodeficiency virus 1; in short: as §2
[13] = system: Human immunodeficiency virus 1; assay: Selectivity ratio of Kd for recombinant HIV1 NL4-3 capsid E187A mutant to Kd for full length HIV1 capsid (1 to 231 residues); in short: as §1
[14] = target: T1, Structural capsid protein; assay: Binding affinity to HIV1 NL4-3 capsid C-terminal domain (146 to 231 residues) by isothermal titration calorimetry; in short: as §3
[15] = system: Human immunodeficiency virus 1; assay: Selectivity ratio of Kd for recombinant HIV1 NL4-3 capsid L211A mutant to Kd for full length HIV1 capsid (1 to 231 residues); in short: as §1
[16] = Binding affinity to recombinant HIV1 NL4-3 capsid Y169A mutant by isothermal titration calorimetry; design: species or system Human immunodeficiency virus 1; in short: as §2
[17] = system: Human immunodeficiency virus 1; assay: Selectivity ratio of Kd for recombinant HIV1 NL4-3 capsid Y169A mutant to Kd for full length HIV1 capsid (1 to 231 residues); in short: as §1
[18] = target: T1, Structural capsid protein; assay: Binding affinity to HIV1 NL4-3 capsid at 25 degC by isothermal titration calorimetry; in short: as §3

SMILES	viability at 48 h, 10 µM [1] [%]	IC50 [2] [µM]	IC50 [3] [µM]	also measured
CON(C)C(=O)c1ccc(Nc2nc(-c3cccnc3)nc3ccccc23)cc1	97	37	> 10	
CCOC(=O)Cc1ccc(Nc2nc(-c3cccnc3)nc3ccccc23)cc1	98	> 100	> 10	
CCOC(=O)c1ccccc1Nc1nc(-c2ccncc2)nc2ccccc12	97	37	> 10	
CCOC(=O)c1ccc(Nc2nc(-c3ccncc3)nc3ccccc23)cc1	96	8	> 10	Selectivity ratio [4]: 7; Kd [5]: 0.89 µM; Selectivity ratio [6]: 14; Kd [7]: 0.14 µM; Kd [8]: 0.14 µM; Kd [9]: 0.038 µM; Kd [10]: 1.9 µM
CSc1ccc(Nc2nc(-c3ccncc3)nc3ccccc23)cc1	95		10	
CCOC(=O)c1cccc(Nc2nc(-c3ccncc3)nc3ccccc23)c1	96	21	5.3	
OC(c1ccc(Nc2nc(-c3cccnc3)nc3ccccc23)cc1)(C(F)(F)F)C(F)(F)F	46	> 100		
CCOC(=O)c1ccc(Nc2nc(-c3cccnc3C)nc3ccccc23)cc1	100	14	> 10	
O=C(NCCF)c1ccc(Nc2nc(-c3cccnc3)nc3ccccc23)cc1	90	3	> 10	
C[S+]([O-])c1ccc(Nc2nc(-c3ccncc3)nc3ccccc23)cc1 (stereo not drawn)	98	> 100	> 10	
O=C(c1ccc(Nc2nc(-c3cccnc3)nc3ccccc23)cc1)C(F)(F)F	62	> 100		
OC(c1ccc(Nc2nc(-c3cccnc3)nc3ccccc23)cc1)C(F)(F)F (stereo not drawn)	87	> 100	10	
O=C(NCCO)c1ccc(Nc2nc(-c3cccnc3)nc3ccccc23)cc1	100	> 100	> 10	
CC(=O)c1ccc(Nc2nc(-c3cccnc3)nc3ccccc23)cc1	93	14	8	
NS(=O)(=O)c1ccc(Nc2nc(-c3cccnc3)nc3ccccc23)cc1	98	80	> 10	
CCNC(=O)c1ccc(Nc2nc(-c3cccnc3)nc3ccccc23)cc1	97	> 100	> 10	
CCNS(=O)(=O)c1ccc(Nc2nc(-c3cccnc3)nc3ccccc23)cc1	97	> 100	> 10	
CC[C@H](C)[C@H](N)C(=O)N[C@H](C(=O)N[C@@H](Cc1ccccc1)C(=O)N[C@@H](CCC(=O)O)C(=O)N[C@@H](CC(=O)O)C(=O)N[C@@H](CC(C)C)C(=O)N[C@@H](CC(C)C)C(=O)N[C@@H](CC(=O)O)C(=O)N[C@@H](Cc1ccc(O)cc1)C(=O)N[C@@H](Cc1ccc(O)cc1)C(=O)NCC(=O)N1CCC[C@H]1C(N)=O)[C@@H](C)O (H-ITFEDLLDYYGP-NH2)				Kd [11]: 15 µM; Selectivity ratio [4]: 13; Kd [12]: 5 µM; Kd [5]: 53 µM; Selectivity ratio [6]: 21; Kd [7]: 4 µM; Selectivity ratio [13]: 1; Kd [14]: 3 µM; Selectivity ratio [15]: 4; Kd [16]: 13 µM; Kd [10]: 84 µM; Selectivity ratio [17]: 3
CC(=O)c1ccc(Nc2nc(-c3ccncc3)nc3ccccc23)cc1	96	9	4.6	
O=C(O)c1ccc(-c2nc(-c3ccccc3)c(-c3ccccc3)[nH]2)cc1				Kd [18]: 85 µM
N#Cc1ccc(Nc2nc(-c3ccncc3)nc3ccccc23)cc1	96	4	> 10	
CC(=O)c1cccc(Nc2nc(-c3cccnc3)nc3ccccc23)c1	89	30	8	
O=C(O)c1ccc(Nc2nc(-c3ccncc3)nc3ccccc23)cc1	98	> 100	> 10	
CS(=O)(=O)c1ccc(Nc2nc(-c3ccncc3)nc3ccccc23)cc1	97	> 100	> 10	
CONC(=O)c1ccc(Nc2nc(-c3cccnc3)nc3ccccc23)cc1	99	63	> 10	
NC(=O)c1ccc(Nc2nc(-c3ccncc3)nc3ccccc23)cc1	97	> 100	> 10	
CC(O)c1ccc(Nc2nc(-c3cccnc3)nc3ccccc23)cc1 (stereo not drawn)	98	> 100	> 10	
CCOC(=O)c1ccc(Nc2nc(-c3cccnc3)nc3ccccc23)cc1	84	47	4.7	
CCOC(=O)c1cccc(Nc2nc(-c3cccnc3)nc3ccccc23)c1	83	68	5	
